Data as given in ChEMBL document CHEMBL1155465, “"Viologen" dendrimers as antiviral agents: the effect of charge number and distance” (J Med Chem, 2010).
≈ marks a conversion by molar mass, not a printed value.

Assays:
[1] = Cytotoxicity against human MT4 cells after 5 days by MTT assay; assay type: cell-based
In short: (§1)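 MT-4 cells in RPMI 1640 with 10% heat-inactivated FCS, 2 mM L-glutamine, 0.1% bicarbonate and gentamicin, seeded at 6 × 10⁵ cells/mL final with virus or mock infection. Viability read by MTT after 5 days at 540 and 690 nm, using the median OD of three wells. CC50 is 50% loss of mock-infected OD540. EC50 is 50% inhibition of virus-induced CPE. SI = CC50/EC50. Mean ± SD of ≥2 experiments.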

[2] = test system: Human immunodeficiency virus 1; assay: Antiviral activity against HIV1 3B infected in human MT4 cells after 5 days by MTT assay; assay type: functional, organism-based; settings: Human immunodeficiency virus 1, 3B, MT4, 120 h; in short: as §1
[3] = test system: Human immunodeficiency virus 2; assay: Antiviral activity against HIV2 ROD infected in human MT4 cells after 5 days by MTT assay; assay type: functional, organism-based; settings: Human immunodeficiency virus 2, ISOLATE ROD, MT4, 120 h; in short: as §1
[4] = Selectivity index, ratio of CC50 for human MT4 cells to EC50 for HIV1 3B; assay type: toxicity, cell-based; settings: read-out: Ratio CC50/EC50; in short: as §1
[5] = test system: Simian immunodeficiency virus; assay: Antiviral activity against SIV MAC251 infected in human MT4 cells after 5 days by MTT assay; assay type: functional, organism-based; settings: MAC251, MT4, 120 h; in short: as §1
Sindbis virus = assay: Antiviral activity against Sindbis virus infected in african green monkey Vero cells assessed as inhibition of virus-induced cytopathicity; assay type: functional, organism-based
Human alphaherpesvirus 2 = assay: Antiviral activity against HSV2 G infected in human E6SM cell assessed as inhibition of virus-induced cytopathicity; assay type: functional, organism-based; settings: Human alphaherpesvirus 2, strain G
Human respirovirus 3 = assay: Antiviral activity against Parainfluenza virus 3 infected in african green monkey Vero cells assessed as inhibition of virus-induced cytopathicity; assay type: functional, organism-based; settings: Human respirovirus 3, Vero
Reovirus sp. = assay: Antiviral activity against Reovirus infected in african green monkey Vero cells assessed as inhibition of virus-induced cytopathicity; assay type: functional, organism-based
[6] = test system: Vesicular stomatitis virus; assay: Antiviral activity against VSV infected in human HeLa cell assessed as inhibition of virus-induced cytopathicity; assay type: functional, organism-based
[7] = Cytotoxicity against human E6SM cells by MTT assay; assay type: cell-based
[8] = test system: Respiratory syncytial virus; assay: Antiviral activity against RSV infected in human HeLa cell assessed as inhibition of virus-induced cytopathicity; assay type: functional, organism-based
Vaccinia virus = assay: Antiviral activity against Vaccina virus infected in human E6SM cell assessed as inhibition of virus-induced cytopathicity; assay type: functional, organism-based; settings: Orthopoxvirus vaccinia
[9] = test system: Human immunodeficiency virus; assay: Antiviral activity against HIV SO6141 infected in human MT4 cells after 5 days by MTT assay; assay type: functional, organism-based; settings: Human immunodeficiency virus 1, SO6141, MT4, 120 h; in short: as §1
Human alphaherpesvirus 1 [10] = assay: Antiviral activity against TK-deficient acyclovir-resistant HSV1 KOS infected in human E6SM cell assessed as inhibition of virus-induced cytopathicity; assay type: functional, organism-based; settings: Human alphaherpesvirus 1, KOS
[11] = test system: Vesicular stomatitis virus; assay: Antiviral activity against VSV infected in human E6SM cell assessed as inhibition of virus-induced cytopathicity; assay type: functional, organism-based
[12] = test system: Human immunodeficiency virus 1; assay: Antiviral activity against HIV1 3B infected in human PBMC assessed as inhibition of viral p24 antigen production by ELISA; assay type: functional, organism-based; settings: Human immunodeficiency virus 1, 3B
In short: (§2)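 PBMCs infected with HIV-1 IIIB and cultured with a range of compound concentrations. EC50 is 50% inhibition of supernatant p24 core antigen (ELISA) relative to drug-free culture. CC50 is 50% reduction in cell viability. SI = CC50/EC50. Mean ± SD of ≥2 experiments.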

Human alphaherpesvirus 1 [13] = assay: Antiviral activity against HSV1 KOS infected in human E6SM cell assessed as inhibition of virus-induced cytopathicity; assay type: functional, organism-based; settings: Human alphaherpesvirus 1, KOS
[14] = Selectivity index, ratio of CC50 for human PBMC to EC50 for HIV1 3B; in short: as §2
[15] = Cytotoxicity against african green monkey Vero cells by MTT assay; assay type: cell-based; settings: chlorocebus sabaeus
Punta Toro virus = assay: Antiviral activity against Punta Toro virus infected in african green monkey Vero cells assessed as inhibition of virus-induced cytopathicity; assay type: functional, organism-based
[16] = Cytotoxicity against human HeLa cells by MTT assay; assay type: cell-based
[17] = Cytotoxicity against human PBMC after 5 days by MTT assay; assay type: cell-based; in short: as §2

| Compound | CC50 at 120 h [1] [µM] | EC50 [2] [µM] | EC50 [3] [µM] | selectivity ratio [4] | also measured |
| --- | --- | --- | --- | --- | --- |
| CC[n+]1ccc(-c2cc[n+](Cc3ccc(CBr)cc3)cc2)cc1 | 0.9 | > 0.9 | > 0.9 | < 1 |  |
| BrCC[n+]1ccc(-c2cc[n+](CCBr)cc2)cc1 | 20.6 | 5.88 | > 20.6 | 3.5 | EC50 [5]: > 20.6 µM |
| CC[n+]1ccc(-c2cc[n+](Cc3cc(C[n+]4ccc(-c5cc[n+](CC)cc5)cc4)cc(C[n+]4ccc(-c5cc[n+](Cc6cc(C[n+]7ccc(-c8cc[n+](Cc9cc(C[n+]%10ccc(-c%11cc[n+](CC)cc%11)cc%10)cc(C[n+]%10ccc(-c%11cc[n+](CC)cc%11)cc%10)c9)cc8)cc7)cc(-[n+]7ccc(-c8cc[n+](-c9cc(C[n+]%10ccc(-c%11cc[n+](Cc%12cc(C[n+]%13ccc(-c%14cc[n+](CC)cc%14)cc%13)cc(C[n+]%13ccc(-c%14cc[n+](CC)cc%14)cc%13)c%12)cc%11)cc%10)cc(C[n+]%10ccc(-c%11cc[n+](Cc%12cc(C[n+]%13ccc(-c%14cc[n+](CC)cc%14)cc%13)cc(C[n+]%13ccc(-c%14cc[n+](CC)cc%14)cc%13)c%12)cc%11)cc%10)c9)cc8)cc7)c6)cc5)cc4)c3)cc2)cc1.F[P-](F)(F)(F)(F)F.F[P-](F)(F)(F)(F)F.F[P-](F)(F)(F)(F)F.F[P-](F)(F)(F)(F)F.F[P-](F)(F)(F)(F)F.F[P-](F)(F)(F)(F)F.F[P-](F)(F)(F)(F)F.F[P-](F)(F)(F)(F)F.F[P-](F)(F)(F)(F)F.F[P-](F)(F)(F)(F)F.F[P-](F)(F)(F)(F)F.F[P-](F)(F)(F)(F)F.F[P-](F)(F)(F)(F)F.F[P-](F)(F)(F)(F)F.F[P-](F)(F)(F)(F)F.F[P-](F)(F)(F)(F)F.F[P-](F)(F)(F)(F)F.F[P-](F)(F)(F)(F)F.F[P-](F)(F)(F)(F)F.F[P-](F)(F)(F)(F)F.F[P-](F)(F)(F)(F)F.F[P-](F)(F)(F)(F)F.F[P-](F)(F)(F)(F)F.F[P-](F)(F)(F)(F)F.F[P-](F)(F)(F)(F)F.F[P-](F)(F)(F)(F)F | > 18.6 | 1.4 | 9.82 | 13.3 | EC50 (Sindbis virus): > 50 µg/mL; EC50 (Human alphaherpesvirus 2): 50 µg/mL; EC50 (Human respirovirus 3): > 50 µg/mL; EC50 (Reovirus sp.): > 50 µg/mL; EC50 [6]: > 50 µg/mL; MCC [7]: > 50 µg/mL; EC50 [8]: 50 µg/mL; EC50 (Vaccinia virus): > 50 µg/mL; EC50 [9]: 1.23 µM; EC50 (Human alphaherpesvirus 1 [10]): 30 µg/mL; EC50 [11]: > 50 µg/mL; EC50 [12]: > 0.52 µg/mL; EC50 [5]: ≥ 0.49 µM; EC50 (Human alphaherpesvirus 1 [13]): 6 µg/mL; Ratio CC50/EC50 [14]: <1; MCC [15]: > 50 µg/mL; EC50 (Punta Toro virus): > 50 µg/mL; MCC [16]: > 50 µg/mL; CC50 at 120 h [17]: 0.52 µg/mL |
| CC[n+]1ccc(-c2cc[n+](Cc3cc(C[n+]4ccc(-c5cc[n+](CC)cc5)cc4)cc(C[n+]4ccc(-c5cc[n+](CC)cc5)cc4)c3)cc2)cc1 | > 81.1 | > 81.1 | > 81.1 | < 1 |  |
| C=C[n+]1ccc(-c2cc[n+](Cc3ccccc3)cc2)cc1 | 2.7 | > 2.7 | > 2.7 | < 1 |  |
| C=C[n+]1ccc(-c2cc[n+](CCc3ccc([N+](=O)[O-])cc3)cc2)cc1 | 0.4 | > 0.4 | > 0.4 | < 1 |  |
| C[n+]1ccc(-c2cc[n+](C)cc2)cc1 | 25.2 | > 25.2 | > 25.2 | < 1 |  |
| NCCC[n+]1ccc(-c2ccncc2)cc1 | > 346 | > 346 | > 346 | < 1 |  |
| O=c1[nH]c(=O)n([C@H]2C[C@H](O)[C@@H](CO)O2)cc1/C=C/Br [BRIVUDINE] |  |  |  |  | EC50 (Sindbis virus): > 400 µg/mL; EC50 (Human alphaherpesvirus 2): 80 µg/mL (≈ 240 µM); EC50 (Human respirovirus 3): > 400 µg/mL; EC50 (Reovirus sp.): > 400 µg/mL; EC50 [6]: > 400 µg/mL; MCC [7]: > 400 µg/mL; EC50 [8]: > 400 µg/mL; EC50 (Vaccinia virus): 9.6 µg/mL (≈ 28.8 µM); EC50 (Human alphaherpesvirus 1 [10]): > 400 µg/mL; EC50 [11]: > 400 µg/mL; EC50 (Human alphaherpesvirus 1 [13]): 0.384 µg/mL (≈ 1.15 µM); MCC [15]: > 400 µg/mL; EC50 (Punta Toro virus): > 400 µg/mL; MCC [16]: > 400 µg/mL |
| OCC[n+]1ccc(-c2cc[n+](Cc3cc(C[n+]4ccc(-c5cc[n+](CCO)cc5)cc4)cc(C[n+]4ccc(-c5cc[n+](CCO)cc5)cc4)c3)cc2)cc1 | > 104 | 33.3 | > 104 | 3.11 | EC50 [9]: > 104 µM; EC50 [5]: 37.7 µM |
| CCC[n+]1ccc(-c2ccncc2)cc1 | > 363 | > 363 | > 363 | < 1 |  |
| CC[n+]1ccc(-c2ccncc2)cc1 | 281 | > 282 | > 282 | < 1 |  |
| BrCc1cc(CBr)cc(-[n+]2ccc(-c3cc[n+](-c4cc(CBr)cc(CBr)c4)cc3)cc2)c1 | > 148 | > 148 | > 148 | < 1 |  |
| C=C[n+]1ccc(-c2cc[n+](Cc3cc(C[n+]4ccc(-c5cc[n+](C=C)cc5)cc4)cc(C[n+]4ccc(-c5cc[n+](C=C)cc5)cc4)c3)cc2)cc1 | 33.4 | > 33.4 | > 33.4 | < 1 |  |
| BrCC[n+]1ccc(-c2ccncc2)cc1 | 79.2 | > 79.2 | > 79.2 | < 1 |  |
| NCCC[n+]1ccc(-c2cc[n+](CCCN)cc2)cc1 | 3.3 | > 3.3 | > 3.3 | < 1 |  |
| NCCC[n+]1ccc(-c2cc[n+](Cc3ccccc3)cc2)cc1 | 0.9 | > 0.9 | > 0.9 | < 1 |  |
| OCc1cc(CO)cc(-[n+]2ccc(-c3cc[n+](-c4cc(CO)cc(CO)c4)cc3)cc2)c1 | 2.7 | > 2.7 | > 2.7 | < 1 |  |
| CC[n+]1ccc(-c2cc[n+](Cc3cc(CO)cc(C[n+]4ccc(-c5cc[n+](CC)cc5)cc4)c3)cc2)cc1 | 10.6 | > 10.6 | > 10.6 | < 1 |  |
| NC(=O)c1ncn([C@@H]2O[C@H](CO)[C@@H](O)[C@H]2O)n1 [RIBAVIRIN] |  |  |  |  | EC50 (Sindbis virus): > 400 µg/mL; EC50 (Human alphaherpesvirus 2): > 400 µg/mL; EC50 (Reovirus sp.): 80 µg/mL (≈ 328 µM); EC50 [6]: 48 µg/mL (≈ 197 µM); MCC [7]: > 400 µg/mL; EC50 (Vaccinia virus): 48 µg/mL (≈ 197 µM); EC50 (Human alphaherpesvirus 1 [10]): > 400 µg/mL; EC50 [11]: > 400 µg/mL; EC50 (Human alphaherpesvirus 1 [13]): > 400 µg/mL; MCC [15]: > 400 µg/mL; MCC [16]: > 400 µg/mL |
| C[n+]1ccc(-c2cc[n+](CBr)cc2)cc1 | 5.1 | > 5.1 | > 5.1 | < 1 |  |
| C=C[n+]1ccc(-c2cc[n+](C)cc2)cc1 | 26.1 | > 26.1 | > 26.1 | < 1 |  |
| C=C[n+]1ccc(-c2ccncc2)cc1 | 15.9 | > 15.9 | > 15.9 | < 1 |  |
